Consider 6 compounds from ChEMBL document CHEMBL3217705, “Synthesis and evaluation of stable substrate analogs as potential modulators of cyclodiphosphate synthase IspF” (Medchemcomm, 2013).

Calls of active or inactive are those of the source. No cut-off for these calls is given here.

Assay [1] deals with T1, 2-C-methyl-D-erythritol 2,4-cyclodiphosphate synthase (Escherichia coli (strain K12)) (UniProt P62617).
T1 sequence (whole entry): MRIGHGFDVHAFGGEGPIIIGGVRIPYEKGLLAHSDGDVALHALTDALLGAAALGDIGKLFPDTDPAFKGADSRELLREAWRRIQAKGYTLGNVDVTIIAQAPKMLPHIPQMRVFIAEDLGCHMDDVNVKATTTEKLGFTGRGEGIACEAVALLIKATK
The assay can be described thus: Activation of Escherichia coli IspF-MEP complex assessed as increase in rate of […] formation at 100 uM by HPLC based […] formation assay relative to untreated control. In general terms: Cyclic AMP is a second messenger, typically raised through Gs and lowered through Gi signalling.

In assay [2] the target is T1, 2-C-methyl-D-erythritol 2,4-cyclodiphosphate synthase (Escherichia coli (strain K12)). The assay can be described thus: Activation of Escherichia coli IspF-MEP complex assessed as increase in rate of […] formation at 100 uM pre-incubated for 30 mins by HPLC based […] formation assay relative to untreated control.
Assay [3] has the same target. The assay can be described thus: Activation of Escherichia coli IspF assessed as increase in rate of […] formation at 100 uM pre-incubated for 30 mins by HPLC based […] formation assay relative to untreated control.
Assay [4] has the same target. As to the kind of experiment: Activation of Escherichia coli IspF assessed as residual enzyme activity at 500 uM pre-incubated for 30 mins by HPLC based CMP formation assay.
Assay [5] shares this target. The assay can be described thus: Activation of Escherichia coli IspF-MEP complex assessed as increase in rate of […] formation at 1000 uM pre-incubated for 30 mins by HPLC based […] formation assay relative to untreated control. The method in brief:
(§1)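 E. coli IspF alone or preformed IspF–MEP complex was incubated with 100 µM CDPME2P substrate. Test agents were present at 1000 µM or 700 µM, either without or after a 30 min pre-incubation. The rate of CMP formation was compared with a no-compound control run under the same pre-incubation; residual activity was taken after pre-incubation.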

The target is the same in assay [6]. As to the kind of experiment: Activation of Escherichia coli IspF-MEP complex assessed as increase in rate of […] formation at 1000 uM by HPLC based […] formation assay relative to untreated control. A digest of the protocol:
as §1

For assay [7] the target is unchanged. As to the kind of experiment: Activation of Escherichia coli IspF assessed as increase in rate of […] formation at 1000 uM pre-incubated for 30 mins by HPLC based […] formation assay relative to untreated control. A digest of the protocol: as §1
For assay [8] the target is unchanged. As to the kind of experiment: Activation of Escherichia coli IspF assessed as assessed as residual enzyme activity at 1000 uM pre-incubated for 30 mins by HPLC based […] formation assay relative to untreated control. The method in brief: as §1
The target is the same in assay [9]. The assay can be described thus: Activation of Escherichia coli IspF assessed as increase in rate of […] formation at 1000 uM by HPLC based […] formation assay relative to untreated control. A digest of the protocol:
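IspF activity was read as the rate of CMP formation from 100 µM CDPME2P, with the test compound at 1000 µM. The rate is expressed relative to a control run without compound.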

Assay [10] has the same target. As to the kind of experiment: Inhibition of Escherichia coli IspF-MEP complex at 700 uM by HPLC based […] formation assay. The method in brief:
as §1

For assay [11], the target named is T2, 2-C-methyl-D-erythritol 2,4-cyclodiphosphate synthase (Escherichia coli (strain K12), UniProt P62617).
T2 sequence (P62617 whole entry): T1 sequence (whole entry)
The assay can be described thus: Inhibition of Escherichia coli IspF by HPLC based […] formation assay.

Assay [12] concerns the target T1, 2-C-methyl-D-erythritol 2,4-cyclodiphosphate synthase (Escherichia coli (strain K12)). As to the kind of experiment: Inhibition of Escherichia coli IspF-MEP complex at 100 uM pre-incubated for 30 mins by HPLC based […] formation assay.
The target is the same in assay [13]. As to the kind of experiment: Inhibition of Escherichia coli IspF at 500 uM by HPLC based CMP formation assay.
The target is the same in assay [14]. As to the kind of experiment: Inhibition of Escherichia coli IspF-MEP complex at 500 uM by HPLC based CMP formation assay. As to conditions: TDE = time-dependent effect.
For assay [15] the target is unchanged. As to the kind of experiment: Inhibition of Escherichia coli IspF-MEP complex at 700 uM pre-incubated for 30 mins by HPLC based […] formation assay relative to untreated control. A digest of the protocol:
as §1

Assay [16] addresses T2, 2-C-methyl-D-erythritol 2,4-cyclodiphosphate synthase. As to the kind of experiment: Inhibition of Escherichia coli IspF-MEP complex by HPLC based […] formation assay.

Turning to `C[C@](O)(CO)[C@H](O)COP(=O)(O)OP(=O)(O)OC[C@H]1O[C@@H](n2ccc(N)nc2=O)[C@H](O)[C@@H]1O`, the result in assay [1], in assay [2], in assay [3] and in assay [4] was inactive.
Consider `C[C@](O)(CO)[C@H](O)COP(=O)(O)CP(=O)(O)O`, for which the outcome in [5] and in assay [6] was inactive. Besides, the fold change (FC) in assay [7] is 8.7; in assay [9], 1.8. The Activity in assay [8] was found to be 54%.
Consider `C[C@](O)(CO)[C@H](O)COP(=O)(O)CP(=O)(O)OC[C@H]1O[C@@H](n2ccc(N)nc2=O)[C@H](O)[C@@H]1O`, for which the outcome in [1] was Active. Besides, the fold change (FC) in assay [2] is 1.3; in assay [3], 2.2. In [4], the outcome was inactive.
Turning to `Nc1ccn([C@@H]2O[C@H](COP(=O)(O)OP(=O)(O)O)[C@@H](O)[C@H]2O)c(=O)n1`, in assay [10], the inhibition (in general, the share of the control response that was lost under treatment) was “inactive”. Besides, the IC50 (commonly the midpoint of a concentration-inhibition curve) in assay [11] was 768 µM.
For `C[C@@](CO)(OP(=O)(O)O)[C@H](O)COP(=O)(O)CP(=O)(O)OC[C@H]1O[C@@H](n2ccc(N)nc2=O)[C@H](O)[C@@H]1O`, in assay [3], the fold change (FC) turned out to be 7.6. Besides, the inhibition in assay [12] is 37%; in [14], “tde”. Further, the inhibition result in [13] is “inactive”. For the same compound, the Activity in assay [4] turned out to be 60%.
For the compound `Nc1ccn([C@@H]2O[C@H](COP(=O)(O)CP(=O)(O)O)[C@@H](O)[C@H]2O)c(=O)n1`, the values for the inhibition in assay [15] and in assay [10] were 74% and 69%, respectively. Also, the IC50 in assay [16] is 343 µM; in [11] it was 797 µM.
